Assay results taken from ChEMBL document CHEMBL1154704, “Synthesis, anti-HCV, antioxidant, and peroxynitrite inhibitory activity of fused benzosuberone derivatives” (Eur J Med Chem, 2010).
Converted amounts (≈) assume the structure as drawn.

Key:
Hepatitis C virus = test: Antiviral activity HCV in replicon cells assessed as inhibition of NS3-4A protease activity by RT-PCR; format: functional, Hepacivirus hominis
Method in brief: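 Replicon cells seeded at 1×10⁴/well; next day incubated at 37 °C with serially diluted agents in DMEM + 2% FBS + 0.5% DMSO for the indicated period. Total RNA extracted, HCV RNA copy number by quantitative RT-PCR; five replicates per point; ribavirin control. Cytotoxicity by MTS viability in same settings; Huh-7 1×10⁴ or HepG2 4×10⁴ cells/well.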

[1] = Inhibition of peroxynitrite-induced 3-nitrotyrosin formation by HPLC; format: functional
Method in brief: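 Equimolar tyrosine and peroxynitrite with compound at increasing concentrations in 100 mM phosphate buffer pH 7.4, 37 °C for 15 min. Peroxynitrite stock quantified at 302 nm (ε 1670 cm⁻¹ M⁻¹), held on ice ≤30 min after thawing. 3-Nitrotyrosine measured by HPLC; control peroxynitrite plus tyrosine; mean ± SD of 3 independent experiments.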

[2] = tested on: Radical scavenging activity; test: Antioxidant activity assessed as DPPH radical scavenging activity by microplate reader assay; format: functional; design: concentration or dose not given beside the values
Method in brief: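 Compounds or ascorbic acid standard added to DPPH radical in methanol, ratio 1:9; incubated dark 37 °C 30 min; absorbance decrease read at 515 nm on plate reader. Blank of DMSO plus DPPH; solvent control taken as 0% scavenging. Triplicate; reported as % decrease in DPPH absorbance, mean ± SD.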

SMILES	MIC (Hepatitis C virus) [mg/L]	IC50 [1] [µM]	Activity [2] [%]
O=c1cc(-c2ccccc2)nc2n(-c3ccccc3)nc(-c3ccc4c(n3)-c3ccccc3CCC4)n12	1.15 (≈ 2.39 µM)	349	40
CCOC(=O)c1cc2c(nc1C)-c1ccccc1CCC2	3.58 (≈ 12.7 µM)	329	54.4
c1ccc2c(c1)CCCc1c[nH]nc1-2	6.22 (≈ 33.8 µM)	277	45.4
N#Cc1cc2c([nH]c1=O)-c1ccccc1CCC2	4.45 (≈ 18.8 µM)	291	27.4
O=C1O[C@H]([C@@H](O)CO)C(O)=C1O			79
c1ccc2c(c1)CCCc1cnc3nc4ccccc4n3c1-2	6 (≈ 21 µM)	342	28.2
Cc1c(C)c2c(c(C)c1O)CCC(C)(C(=O)O)O2 (configuration not stated) [TROLOX]		58.4	
NC(=O)c1ncn([C@@H]2O[C@H](CO)[C@@H](O)[C@H]2O)n1 [RIBAVIRIN]	16.1 (≈ 66.1 µM)		
CC(=O)c1cc2c(nc1C)-c1ccccc1CCC2	7.09 (≈ 28.2 µM)	158	37.2
c1ccc2c(c1)CCCc1cnoc1-2	7.66 (≈ 41.4 µM)	149	44.1
c1ccc2c(c1)CCCc1ccc(-c3ccc4ccccc4c3)nc1-2	5.98 (≈ 18.6 µM)	170	54.2
c1ccc2c(c1)CCCc1cnc3ncnn3c1-2	2.21 (≈ 9.35 µM)	315	27.7
CN(C)/C=C1\CCCc2ccccc2C1=O		146	57.9
